Test results published in PubChem BioAssay.
Records with an inconclusive call do not appear. Activity calls are given as the source filed them.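 Rule for the calls, unless noted: active = viability at or below 27.92% in each of two runs, the all-compound median minus 4 SD; inconclusive = no clear call, values can overlap the other calls; inactive = the rest.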

Columns and labels:
[1] = OD615 S. cerevisiae growth inhibition, permissive medium, pilot counter-assay, permissive growth control for S. cerevisiae lifespan shortening project (AID 705;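 active = growth inhibition above 25% in both replicates, a cutoff set 3 SD above the mean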); conditions: OD615, 24 h, at 10 µM, stronger effect = higher value
Procedure, shortened: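 System: S. cerevisiae with engineered DeaD lifespan system / Measured by: absorbance (optical density) at 615 nm / Read-out: reduction in yeast growth (OD615) / Times: 4 h cell pre-growth, 24 h exposure at 30 °C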

[2] = Restrictive medium S. cerevisiae growth inhibition, OD615, pilot screen of yeast lifespan reduction project, restrictive growth control (AID 706;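 active = growth inhibition above a set limit, 3 SD over mean compound inhibition, in both replicates, cut at about 43% in these data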;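 note: modified DeaD lifespan yeast strain shifted to restrictive glucose medium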); conditions: OD615, 48 h, at 10 µM, stronger effect = higher value
Procedure, shortened: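 System: Engineered S. cerevisiae DeaD strain | Buffer or medium: Glucose-based CSMM-D restrictive medium | Schedule: 4 h pre-incubation, 48 h exposure at 30 °C | Technique: Optical density at 615 nm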

[3] = viability gain of MRP-1-high H69AR cells under doxorubicin, pilot screen, MRP-1 activator project, CellTiter-Glo, duplicate (AID 807;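 active = viability increase at or above a cutoff of the median across tested compounds plus 3 SD, cut at about 8.5% in these data, passing the limit was not always enough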;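 note: compound pretreatment 18-22 h then 72 h combined with doxorubicin; 0% = doxorubicin alone and 100% = vehicle without doxorubicin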); conditions: H69AR viability with doxorubicin, CellTiter-Glo luminescence; at 10 µM; stronger effect = higher value
[4] = growth suppression of beta-catenin knockout HCT116, pilot screen, human colon tumor cells (AID 823;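 active = cell viability at or below a set limit in both duplicate runs, the limit being the all-compound median minus 4 SD, cut at about 23% in these data, passing the limit was not always enough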;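 note: 0% = wells killed by 20 µM Hyamine and 100% = untreated DMSO cell wells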); conditions: CellTiter-Glo, 60 h, at 10 µM, stronger effect = lower value
[5] = growth suppression of PTEN-deleted HCT116, pilot screen, cell-based, HCT116 clonal line, CellTiter-Glo (AID 824); conditions: 60 h, at 10 µM, stronger effect = lower value;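 note: 0% = 20 µM Hyamine control and 100% = vehicle cell control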
[6] = inhibitors of the yeast RAM network, pilot screen, dse1pr::URA3 reporter, 5-FOA selection (AID 869;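 active = inhibition over a set limit, the all-compound mean plus 3 SD, in both replicate runs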;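 note: 0% = DMSO wells with no growth and 100% = 10 µM 1-NA-PP1 with full growth; RAM network block rescues cells from 5-FOA so hits raise OD615 growth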); conditions: S. cerevisiae dse1pr::URA3 5-FOA growth, OD615, 2 d; at 10 µM; stronger effect = higher value; strain carries analog-sensitive mutant Cbk1 kinase
[7] = RAM signaling pathway blockade in yeast – S. cerevisiae, Pdr1DBD-CYC8 efflux-inhibited sensitized strain, primary screen (AID 1298;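 active = RAM network inhibition above 8.4% in each of two replicates, 3 SD over the compound average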;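 note: 0% = DMSO untreated cells without growth and 100% = 10 µM 1-NA-PP1 full growth; higher means more yeast growth rescued from 5-FOA killing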); conditions: S. cerevisiae cbk1-as DSE1-URA3 strain, 5-FOA growth OD615, 2 d; at 50 µM; stronger effect = higher value

Cc1ccccc1-n1c(Cn2c(=O)sc3ccccc32)nnc1SCC(=O)NCC1CCCO1 (stereo not drawn)
inactive: growth inhibition [1] -3.68% | growth inhibition [2] -12.2% | viability increase [3] 0% | viability [4] 100% | viability [5] 97.9% | inhibition [6] 0.82% | RAM network inhibition [7] 3.19%

CC(Oc1ccccc1)C(=O)OCC(=O)NC(=O)NCc1ccco1 (stereo not drawn)
inactive: growth inhibition [1] -5% | growth inhibition [2] -0.75% | viability increase [3] -1.78% | viability [4] 97.9% | viability [5] 97.2% | inhibition [6] 3.58% | RAM network inhibition [7] 2.68%

O=C(CN1CCN(Cc2ccccc2Cl)C1=O)NCC1CCCO1 (stereo not drawn)
inactive: growth inhibition [1] 4.72% | growth inhibition [2] -0.62% | viability increase [3] -2.68% | viability [4] 97.2% | viability [5] 95.5% | inhibition [6] 0.35% | RAM network inhibition [7] 1.49%

COc1cc(C(=O)Oc2c(CN3CCOCC3)cc(Cl)c3cccnc23)cc(OC)c1OC
inactive: growth inhibition [1] -8.94% | growth inhibition [2] -33.1% | viability increase [3] -8.41% | inhibition [6] 1.09% | RAM network inhibition [7] 0.27%
active: viability [4] 6.72% | viability [5] 4.81%

COc1ccc(OCCC(=O)OCC(=O)NCc2ccco2)cc1
inactive: growth inhibition [1] -11% | growth inhibition [2] 1.25% | viability increase [3] -1.75% | viability [4] 92.2% | viability [5] 92.2% | inhibition [6] 1.01% | RAM network inhibition [7] 4.11%

Cn1c(=O)c2c(nc(-n3ccnc3)n2Cc2ccc(Cl)cc2Cl)n(C)c1=O
inactive: growth inhibition [1] -10.2% | growth inhibition [2] -2.64% | viability increase [3] -4.31% | viability [4] 89.2% | viability [5] 80.4% | inhibition [6] 1.17% | RAM network inhibition [7] 5.62%

CCSc1nnc2c(n1)[nH]c1c(C)cccc12
inactive: growth inhibition [1] -6.89% | growth inhibition [2] -1.28% | viability increase [3] -5.1% | viability [4] 47.9% | viability [5] 65.5% | inhibition [6] 4% | RAM network inhibition [7] 4.68%

COc1ccc(S(=O)(=O)N2CC(C)N(S(=O)(=O)c3ccc(OC)cc3)CC2C)cc1 (stereo not drawn)
inactive: growth inhibition [1] -4.74% | growth inhibition [2] 0.035% | viability increase [3] -2.77% | viability [4] 93.2% | viability [5] 102% | inhibition [6] 1.73% | RAM network inhibition [7] 5.94%

Cc1nn(-c2ccccc2)c(C)c1NC(=O)Cc1cccs1
inactive: growth inhibition [1] -10.7% | growth inhibition [2] -4.28% | viability increase [3] -2.07% | viability [4] 95.2% | viability [5] 92.1% | inhibition [6] 1.18% | RAM network inhibition [7] 1.1%

COc1ccccc1C1C(C(N)=O)=C(C)Nc2nc(-c3ccc(Cl)cc3)nn21 (stereo not drawn)
inactive: growth inhibition [1] -5.66% | growth inhibition [2] 0.335% | viability increase [3] -1.26% | viability [4] 95% | viability [5] 92.4% | inhibition [6] -0.455% | RAM network inhibition [7] -1.72%

CN(CCNC(=O)C1CC(=O)N(C2CCCC2)C1)Cc1ccccc1 (stereo not drawn)
inactive: growth inhibition [1] -2.86% | growth inhibition [2] 0.485% | viability increase [3] -0.98% | viability [4] 98.6% | viability [5] 98.3% | inhibition [6] 0.74% | RAM network inhibition [7] 0.52%

Cc1ccc(C(=O)N2CCN(C3CCCCC3)CC2)s1
inactive: growth inhibition [1] -3.88% | growth inhibition [2] -0.76% | viability increase [3] -1.15% | viability [4] 102% | viability [5] 97.7% | inhibition [6] 1.48% | RAM network inhibition [7] 1.05%

CCCCCSc1nc2c(c(=O)[nH]c(=O)n2C)n1C(C)C
inactive: growth inhibition [1] -8.31% | growth inhibition [2] -3.84% | viability increase [3] 1.12% | viability [4] 89.5% | viability [5] 85.4% | inhibition [6] 1.3% | RAM network inhibition [7] 1.95%

Nc1cccc(C(=O)Nc2ccc3nc(-c4cccnc4)[nH]c3c2)c1
inactive: growth inhibition [1] -2% | growth inhibition [2] -4.3% | viability increase [3] -1.88% | viability [4] 109% | viability [5] 102% | inhibition [6] 2.84% | RAM network inhibition [7] 6.1%

Cc1nc2ccccc2c(=O)n1NC(=O)c1c(O)c2ccccc2n(C)c1=O
inactive: growth inhibition [1] -5.41% | growth inhibition [2] 7.71% | viability increase [3] -2.45% | viability [4] 100% | viability [5] 99% | inhibition [6] 0.995% | RAM network inhibition [7] 0.88%

COc1ccc(C2c3c(oc4ccc(F)cc4c3=O)C(=O)N2CCN2CCOCC2)cc1OC (stereo not drawn)
inactive: growth inhibition [1] -0.77% | growth inhibition [2] 4.3% | viability increase [3] -1.12% | viability [4] 107% | viability [5] 108% | inhibition [6] 0.315% | RAM network inhibition [7] 2.7%

O=C(NCCCNCc1ccccc1)c1ccc(/C=N/O)nc1
inactive: growth inhibition [1] -8.54% | growth inhibition [2] -12.5% | viability increase [3] -1.94% | viability [4] 93.2% | viability [5] 97.9% | inhibition [6] 1.73% | RAM network inhibition [7] 3.09%

C=CCn1c(-c2ccco2)n[nH]c1=S
inactive: growth inhibition [1] 2.98% | growth inhibition [2] -4.35% | viability increase [3] -1.3% | viability [4] 110% | viability [5] 97.6% | inhibition [6] 1.58% | RAM network inhibition [7] 2.89%

CC1CCc2c(sc3nc(SCc4nc(-c5ccccc5)no4)n(C)c(=O)c23)C1 (stereo not drawn)
inactive: growth inhibition [1] -3.38% | growth inhibition [2] -5.98% | viability increase [3] 1.25% | viability [4] 94% | viability [5] 89% | inhibition [6] 2.21% | RAM network inhibition [7] 2.32%

CCCC(=O)C1=C(SCC)CC(C)(C)C(C(=O)OC)C1=O (stereo not drawn)
inactive: growth inhibition [1] -14.4% | growth inhibition [2] -21.5% | viability increase [3] -2.57% | viability [4] 86.5% | viability [5] 91.8% | inhibition [6] -0.035% | RAM network inhibition [7] 3.4%

Cc1cc(NC(=O)Nc2cccc3ccccc23)no1
inactive: growth inhibition [1] -3.55% | growth inhibition [2] 1.52% | viability increase [3] -4% | viability [4] 95.3% | viability [5] 89.1% | inhibition [6] -0.175% | RAM network inhibition [7] 5.09%

CN1CCN(S(=O)(=O)c2ccc3ccccc3c2)CC1
inactive: growth inhibition [1] -0.14% | growth inhibition [2] -1.93% | viability increase [3] -2.23% | viability [4] 103% | viability [5] 105% | inhibition [6] 2.92% | RAM network inhibition [7] 0.63%

COc1cc(C(c2sc3nc(C)nn3c2O)N2CCc3ccccc3C2)cc(OC)c1OC (stereo not drawn)
inactive: growth inhibition [1] 3.55% | growth inhibition [2] -1.53% | viability increase [3] -1.3% | viability [4] 110% | viability [5] 96.1% | inhibition [6] 1.23% | RAM network inhibition [7] 2.85%

CCC1CCCCN1C(=O)c1cc2cc(Br)ccc2oc1=O (stereo not drawn)
inactive: growth inhibition [1] -9.03% | growth inhibition [2] -15.9% | viability increase [3] -2.87% | viability [4] 106% | viability [5] 94.8% | inhibition [6] 0.68% | RAM network inhibition [7] 2.89%
